According to ChEMBL document CHEMBL2311405, “Synthesis and biological evaluation of indenoisoquinolines that inhibit both tyrosyl-DNA phosphodiesterase I (Tdp1) and topoisomerase I (Top1)” (J Med Chem, 2013):
Each block holds one compound with its values, some of them ahead of it. Active and inactive are the calls of the source. No cut-off for these calls is given here.

What was measured:
[1] = target: T1, DNA topoisomerase 1 (Homo sapiens) (UniProt P11387); assay: Inhibition of recombinant Top1 (unknown origin) using 3'-[32P]-end-labeled 117 bp oligonucleotide as substrate after 20 mins by SDS-PAGE analysis
T1 sequence (whole entry): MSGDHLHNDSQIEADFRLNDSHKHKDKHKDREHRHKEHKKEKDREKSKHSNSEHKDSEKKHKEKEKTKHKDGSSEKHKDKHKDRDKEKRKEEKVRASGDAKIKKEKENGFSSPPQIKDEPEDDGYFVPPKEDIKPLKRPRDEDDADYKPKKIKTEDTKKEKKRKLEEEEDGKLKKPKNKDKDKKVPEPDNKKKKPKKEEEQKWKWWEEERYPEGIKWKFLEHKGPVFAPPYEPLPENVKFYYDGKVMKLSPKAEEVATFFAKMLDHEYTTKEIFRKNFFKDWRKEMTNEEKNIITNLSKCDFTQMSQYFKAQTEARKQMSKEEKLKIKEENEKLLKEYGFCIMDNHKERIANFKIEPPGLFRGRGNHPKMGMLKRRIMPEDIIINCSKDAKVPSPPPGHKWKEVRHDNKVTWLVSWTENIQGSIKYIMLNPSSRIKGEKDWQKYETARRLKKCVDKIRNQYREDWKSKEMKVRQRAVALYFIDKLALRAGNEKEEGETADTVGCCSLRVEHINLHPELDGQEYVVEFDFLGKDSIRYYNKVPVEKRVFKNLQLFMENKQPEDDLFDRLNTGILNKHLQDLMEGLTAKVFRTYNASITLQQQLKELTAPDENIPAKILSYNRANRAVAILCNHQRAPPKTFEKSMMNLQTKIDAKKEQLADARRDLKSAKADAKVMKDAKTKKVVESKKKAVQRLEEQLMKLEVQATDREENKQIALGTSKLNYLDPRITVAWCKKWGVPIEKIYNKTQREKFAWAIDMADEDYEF
How it was run: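 3′-[32P]-end-labeled 117-bp DNA at 2 nM incubated with recombinant Top1 at 25 °C for 20 min across a range of compound concentrations. Stopped with SDS (0.5% final) plus formamide loading dye, then 20% denaturing PAGE. Dried gels were phosphorimaged.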

[2] = target: Tyrosyl-DNA phosphodiesterase 1 (Homo sapiens, UniProt Q9NUW8); assay: Inhibition of recombinant Tdp1 (unknown origin) using 5'-[32P]-labeled single-stranded DNA oligonucleotide containing 3'-phosphotyrosine as substrate after 15 mins by PAGE analysis
Chain of Tyrosyl-DNA phosphodiesterase 1 (Q9NUW8 whole entry): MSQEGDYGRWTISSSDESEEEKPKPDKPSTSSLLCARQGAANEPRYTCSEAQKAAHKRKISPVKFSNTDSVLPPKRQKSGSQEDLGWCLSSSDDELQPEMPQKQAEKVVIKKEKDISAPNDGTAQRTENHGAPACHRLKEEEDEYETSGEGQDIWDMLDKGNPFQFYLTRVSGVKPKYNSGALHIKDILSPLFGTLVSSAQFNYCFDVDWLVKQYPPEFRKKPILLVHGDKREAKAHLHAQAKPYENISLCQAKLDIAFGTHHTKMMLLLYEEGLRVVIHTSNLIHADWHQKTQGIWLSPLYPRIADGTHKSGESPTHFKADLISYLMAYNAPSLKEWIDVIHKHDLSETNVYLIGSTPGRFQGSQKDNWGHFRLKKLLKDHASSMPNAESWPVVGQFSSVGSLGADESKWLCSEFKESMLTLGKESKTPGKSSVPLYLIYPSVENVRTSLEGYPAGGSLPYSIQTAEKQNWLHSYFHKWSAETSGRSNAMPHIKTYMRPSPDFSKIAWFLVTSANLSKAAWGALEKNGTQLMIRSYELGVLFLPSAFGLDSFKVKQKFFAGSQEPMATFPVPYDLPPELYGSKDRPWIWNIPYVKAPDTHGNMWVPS

[3] = target: T1, DNA topoisomerase 1 (Homo sapiens); assay: Inhibition of recombinant Top1 (unknown origin) using 3'-[32P]-end-labeled 117 bp oligonucleotide as substrate after 20 mins by SDS-PAGE analysis relative to 1 uM MJ-3-65
SF-539 = assay: Growth inhibition of human SF539 cells; type: functional
How it was run: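 Human cancer cell line panel, compounds tested at concentrations up to 10 μM. GI50 per cell line is the mean of two determinations where a standard error is given, otherwise from one determination.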

DU-145 = assay: Growth inhibition of human DU145 cells; type: functional
UACC-62 = assay: Growth inhibition of human UACC62 cells; type: functional
SN12C = assay: Growth inhibition of human SN12C cells; type: functional
OVCAR-3 = assay: Growth inhibition of human OVCAR3 cells; type: functional
MDA-MB-435 = assay: Growth inhibition of human MDA-MB-435 cells; type: functional
HCT-116 = assay: Growth inhibition of human HCT116 cells; type: functional
HOP-62 = assay: Growth inhibition of human HOP62 cells; type: functional

Structure (SMILES): COC(=O)CCC(=O)Nc1ccc2c3c(n(CCCNC(=O)OC(C)(C)C)c(=O)c2c1)-c1ccccc1C3=O
inhibition [1]: inactive
IC50 [2]: > 111000 nM

Structure (SMILES): COC(=O)CC(=O)Nc1ccc2c3c(n(CCCNC(=O)OC(C)(C)C)c(=O)c2c1)-c1ccccc1C3=O
inhibition [1]: inactive
IC50 [2]: > 111000 nM

Structure (SMILES): COC(=O)CCCC(=O)Nc1ccc2c3c(n(CCCNC(=O)OC(C)(C)C)c(=O)c2c1)-c1ccccc1C3=O
inhibition [1]: inactive
IC50 [2]: > 111000 nM

Structure (SMILES): N#Cc1ccc2c3c(n(CCCN4CCOCC4)c(=O)c2c1)-c1ccccc1C3=O
IC50 [2]: > 111000 nM
inhibition [3]: Active

GI50 (DU-145): 240 nM
GI50 (OVCAR-3): 1720 nM
GI50 (MDA-MB-435): 620 nM
GI50 (HCT-116): 50 nM
inhibition [3]: Active
Structure (SMILES): CN(C)CCCn1c2c(c3ccc(C#N)cc3c1=O)C(=O)c1ccccc1-2
GI50 (SF-539): 1120 nM
GI50 (UACC-62): 190 nM
GI50 (SN12C): 190 nM
GI50 (HOP-62): 260 nM

GI50 (DU-145): 1510 nM
inhibition [1]: inactive
GI50 (OVCAR-3): 1600 nM
GI50 (MDA-MB-435): 1140 nM
GI50 (HCT-116): 330 nM
Structure (SMILES): NCCCn1c2c(c3ccc(NCC(=O)O)cc3c1=O)C(=O)c1ccccc1-2
GI50 (SF-539): 1790 nM
GI50 (UACC-62): 720 nM
GI50 (SN12C): 490 nM
GI50 (HOP-62): 650 nM

inhibition [3]: Active
Structure (SMILES): CC(=O)Nc1ccc2c3c(n(CCCN=[N+]=[N-])c(=O)c2c1)-c1ccccc1C3=O

Structure (SMILES): COC(=O)CC(=O)Nc1ccc2c3c(n(CCCN)c(=O)c2c1)-c1ccccc1C3=O
GI50 (SF-539): 4030 nM
GI50 (DU-145): 1570 nM
GI50 (UACC-62): 1690 nM
GI50 (SN12C): 1460 nM
GI50 (OVCAR-3): 3220 nM
GI50 (MDA-MB-435): 2330 nM
GI50 (HCT-116): 540 nM
IC50 [2]: 18000 nM
GI50 (HOP-62): 1560 nM

Structure (SMILES): NCCCn1c2c(c3ccc(NC(=O)C(=O)O)cc3c1=O)C(=O)c1ccccc1-2
inhibition [1]: inactive
IC50 [2]: > 111000 nM

Structure (SMILES): COC(=O)CCCCC(=O)Nc1ccc2c3c(n(C)c(=O)c2c1)-c1ccccc1C3=O
inhibition [1]: inactive
IC50 [2]: > 111000 nM

Structure (SMILES): Cn1c2c(c3ccc(NCC(=O)O)cc3c1=O)C(=O)c1ccccc1-2
inhibition [1]: inactive
IC50 [2]: > 111000 nM

inhibition [3]: Active
Structure (SMILES): Cn1c2c(c3ccc(NC(=O)C(=O)O)cc3c1=O)C(=O)c1ccccc1-2

Structure (SMILES): CC(C)(C)OC(=O)NCCCn1c2c(c3ccc(NCC(=O)O)cc3c1=O)C(=O)c1ccccc1-2
inhibition [1]: inactive
IC50 [2]: > 111000 nM

GI50 (DU-145): 540 nM
inhibition [1]: inactive
GI50 (OVCAR-3): 1470 nM
GI50 (MDA-MB-435): 2050 nM
GI50 (HCT-116): 380 nM
Structure (SMILES): COC(=O)CCCC(=O)Nc1ccc2c3c(n(CCCN)c(=O)c2c1)-c1ccccc1C3=O
GI50 (SF-539): 1470 nM
GI50 (UACC-62): 1220 nM
GI50 (SN12C): 1020 nM
GI50 (HOP-62): 790 nM

GI50 (DU-145): 430 nM
GI50 (OVCAR-3): 870 nM
GI50 (MDA-MB-435): 1970 nM
GI50 (HCT-116): 190 nM
inhibition [3]: Active
Structure (SMILES): O=C1c2ccccc2-c2c1c1ccc([N+](=O)[O-])cc1c(=O)n2CCCO
GI50 (UACC-62): 310 nM
GI50 (SN12C): 470 nM

Structure (SMILES): CC(C)(C)OC(=O)NCCCn1c2c(c3ccc(NC(=O)CCCC(=O)O)cc3c1=O)C(=O)c1ccccc1-2
inhibition [1]: inactive
IC50 [2]: > 111000 nM

Structure (SMILES): COc1ccc2c(c1)-c1c(c3ccc([N+](=O)[O-])cc3c(=O)n1CCCN1CCOCC1)C2=O
IC50 [2]: > 111000 nM
inhibition [3]: Active

Structure (SMILES): COc1ccc2c(c1)-c1c(c3ccc([N+](=O)[O-])cc3c(=O)n1CCCBr)C2=O
IC50 [2]: > 111000 nM
inhibition [3]: Active

Structure (SMILES): COC(=O)C(=O)Nc1ccc2c3c(n(CCCN)c(=O)c2c1)-c1ccccc1C3=O
GI50 (SF-539): 6900 nM
GI50 (DU-145): 1110 nM
GI50 (UACC-62): 1220 nM
inhibition [1]: inactive
GI50 (SN12C): 2530 nM
GI50 (OVCAR-3): 4010 nM
GI50 (MDA-MB-435): 3360 nM
GI50 (HCT-116): 570 nM
IC50 [2]: 45000 nM
GI50 (HOP-62): 650 nM

Structure (SMILES): CCOC(=O)CNc1ccc2c3c(n(C)c(=O)c2c1)-c1ccccc1C3=O
inhibition [1]: inactive
IC50 [2]: > 111000 nM

Structure (SMILES): Cn1c2c(c3ccc(NC(=O)CC(=O)O)cc3c1=O)C(=O)c1ccccc1-2
IC50 [2]: > 111000 nM

Structure (SMILES): NCCCn1c2c(c3ccc(NC(=O)CCC(=O)O)cc3c1=O)C(=O)c1ccccc1-2
inhibition [1]: inactive
IC50 [2]: > 111000 nM
